Laboratory results published in ChEMBL document CHEMBL5247599, “New β-arylchalcogeno amines with procognitive properties targeting Carbonic Anhydrases and Monoamine Oxidases” (Eur J Med Chem, 2022).
The source made the active and inactive calls. No cut-off for these calls is given here.

Assays:
[1] = tested on: Mus musculus; assay: Pro-cognitive activity in C57Bl6 mouse assessed as attenuation of long-term memory deficit by measuring increase in exploration time for novel juvenile by measuring discrimination index at 25 nmol/uL, icv measured after 48 hrs by novel object recognition test; format: functional
How it was run: (§1)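 Social recognition in adult male C57Bl6 mice with intracerebroventricular cannulae. Habituation was 10 min with two empty cups. Twenty-four hours later, a novel 3–4-week-old juvenile was placed under one cup for 10 min of exploration, followed immediately by a 5 µL infusion at 1 µL/min. Retention 48 h later offered familiar versus novel juvenile, scoring snout-to-cup contact. DI = (tN−tF)/(tN+tF).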

[2] = tested on: Mus musculus; assay: Pro-cognitive activity in C57Bl6 mouse assessed as attenuation of long-term memory deficit by measuring increase in exploration time for novel object at 25 nmol/uL, icv measured after 24 hrs by novel object recognition test; format: functional, organism-based
How it was run: (§2)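 Novel object recognition in adult male C57Bl6 mice. Habituation was 10 min in an empty arena. Twenty-four hours later, mice explored two identical objects for 5 min, then received an immediate 5 µL lateral-ventricle infusion at 1 µL/min. A 5-min retention test with one familiar and one novel object followed 24 h later. Scores were % exploration time and DI = (tN−tF)/(tN+tF).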

[3] = Toxicity in overnight fasted C57Bl6 mouse assessed as reduction in food intake at 50 nmol/uL administered directly into lateral ventricle measured for 2 hrs; details: in vivo, icv_or_intrathecal
How it was run: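 Overnight-fasted male C57Bl6 mice received a lateral-ventricle infusion. Food was presented 30 min later, and intake was recorded at 0.5 h intervals over 2 h as cumulative consumption corrected for body weight; n = 8–9 per group.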

[4] = Toxicity in C57Bl6 mouse assessed as reduction in distance travel at 50 nmol/uL administered directly into lateral ventricle by open field test; details: in vivo, icv_or_intrathecal
How it was run: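 Cannulated adult male C57Bl6 mice were placed in a 60×70 cm open-field arena 30 min after a 5 µL lateral-ventricle infusion. Total distance travelled over a 5-min session was recorded by overhead video tracking.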

[5] = tested on: Mus musculus; assay: Pro-cognitive activity in C57Bl6 mouse assessed as attenuation of long-term memory deficit by measuring increase in exploration time for novel juvenile at 25 nmol/uL, icv measured after 48 hrs by novel object recognition test; format: functional, organism-based
How it was run: (§3)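 Male adult C57Bl6 mice (8–9 weeks), lateral-ventricle cannula implanted 7 days earlier. Social recognition: 10-min habituation to arena with two empty cups; 24 h later 10-min acquisition with an unfamiliar juvenile (3–4 weeks) under one wire cup. Immediately after, 5 µL i.c.v. infusion at 1 µL/min. Retention at 48 h with familiar and novel juvenile; percentage time exploring each cup (snout-to-cup contact).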

[6] = tested on: Mus musculus; assay: Pro-cognitive activity in C57Bl6 mouse assessed as attenuation of long-term memory deficit by measuring increase in exploration time for novel juvenile at 50 nmol/uL, icv measured after 48 hrs by novel object recognition test; format: functional, organism-based; how it was run: as §3
[7] = target: Carbonic anhydrase 3 (Homo sapiens) (UniProt P07451); assay: Binding affinity to human CA3 by phenol red dye based stopped flow CO2 hydration assay; details: filed as activator
Sequence of Carbonic anhydrase 3 (Homo sapiens) (P07451 whole entry, canonical isoform): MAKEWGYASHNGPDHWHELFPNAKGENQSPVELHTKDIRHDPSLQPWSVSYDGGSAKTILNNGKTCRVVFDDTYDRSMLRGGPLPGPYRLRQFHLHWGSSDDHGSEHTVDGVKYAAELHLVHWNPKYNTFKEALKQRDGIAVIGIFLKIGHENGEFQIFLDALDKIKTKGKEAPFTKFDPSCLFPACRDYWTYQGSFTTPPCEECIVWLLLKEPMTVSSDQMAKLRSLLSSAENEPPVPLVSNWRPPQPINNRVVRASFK
How it was run: (§4)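 Purified recombinant human CA isoforms. CA-catalysed CO2 hydration was followed by stopped-flow with phenol red at 557 nm, taking initial rates over 10–100 s from at least six traces of the first 5–10% of reaction. Uncatalysed rates were subtracted. Activator stocks were 0.1 mM in deionised water, diluted down to 0.1 nM in assay buffer. K_A came from non-linear least-squares Michaelis–Menten fitting.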

[8] = target: Carbonic anhydrase 7 (Homo sapiens) (UniProt P43166); assay: Binding affinity to human CA7 by phenol red dye based stopped flow CO2 hydration assay; details: filed as activator; how it was run: as §4
Sequence of Carbonic anhydrase 7 (Homo sapiens) (P43166 whole entry): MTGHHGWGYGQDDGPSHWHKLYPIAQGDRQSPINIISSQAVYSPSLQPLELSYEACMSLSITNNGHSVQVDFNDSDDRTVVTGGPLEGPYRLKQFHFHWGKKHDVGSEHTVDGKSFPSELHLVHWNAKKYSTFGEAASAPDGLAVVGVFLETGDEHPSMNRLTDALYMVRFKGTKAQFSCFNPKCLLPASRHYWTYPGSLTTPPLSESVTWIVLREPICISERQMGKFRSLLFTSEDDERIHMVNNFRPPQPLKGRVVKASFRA

[9] = target: T1, Amine oxidase [flavin-containing] B (Homo sapiens, UniProt P27338)
T1 sequence (P27338 whole entry): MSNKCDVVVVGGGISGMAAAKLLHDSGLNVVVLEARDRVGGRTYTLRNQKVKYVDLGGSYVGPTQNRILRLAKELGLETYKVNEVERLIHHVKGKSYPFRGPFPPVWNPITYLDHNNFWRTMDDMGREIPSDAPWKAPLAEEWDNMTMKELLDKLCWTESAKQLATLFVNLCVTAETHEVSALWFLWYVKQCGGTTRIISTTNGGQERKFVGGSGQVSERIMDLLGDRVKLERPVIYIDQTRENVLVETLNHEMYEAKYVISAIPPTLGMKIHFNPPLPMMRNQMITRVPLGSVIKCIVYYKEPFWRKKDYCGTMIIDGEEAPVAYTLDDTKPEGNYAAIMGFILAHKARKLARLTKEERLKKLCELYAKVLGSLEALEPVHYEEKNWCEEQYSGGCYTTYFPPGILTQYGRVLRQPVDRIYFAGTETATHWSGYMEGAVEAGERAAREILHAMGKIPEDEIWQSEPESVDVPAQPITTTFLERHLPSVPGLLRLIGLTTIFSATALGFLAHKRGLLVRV

[10] = target: Carbonic anhydrase 14 (Homo sapiens) (UniProt Q9ULX7); assay: Binding affinity to human CA14 by phenol red dye based stopped flow CO2 hydration assay; details: filed as activator; how it was run: as §4
Sequence of Carbonic anhydrase 14 (Homo sapiens) (Q9ULX7 whole entry): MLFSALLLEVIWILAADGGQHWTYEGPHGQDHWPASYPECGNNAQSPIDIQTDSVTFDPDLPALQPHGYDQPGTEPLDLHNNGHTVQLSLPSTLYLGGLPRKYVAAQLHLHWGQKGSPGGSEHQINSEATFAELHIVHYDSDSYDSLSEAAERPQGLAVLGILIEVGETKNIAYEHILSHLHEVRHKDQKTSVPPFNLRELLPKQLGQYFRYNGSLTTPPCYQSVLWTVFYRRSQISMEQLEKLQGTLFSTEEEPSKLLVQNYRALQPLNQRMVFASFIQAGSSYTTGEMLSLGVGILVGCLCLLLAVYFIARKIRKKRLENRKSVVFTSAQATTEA

[11] = target: Carbonic anhydrase 6 (Homo sapiens) (UniProt P23280); assay: Binding affinity to human CA6 by phenol red dye based stopped flow CO2 hydration assay; details: filed as activator; how it was run: as §4
Sequence of Carbonic anhydrase 6 (Homo sapiens) (P23280 whole entry): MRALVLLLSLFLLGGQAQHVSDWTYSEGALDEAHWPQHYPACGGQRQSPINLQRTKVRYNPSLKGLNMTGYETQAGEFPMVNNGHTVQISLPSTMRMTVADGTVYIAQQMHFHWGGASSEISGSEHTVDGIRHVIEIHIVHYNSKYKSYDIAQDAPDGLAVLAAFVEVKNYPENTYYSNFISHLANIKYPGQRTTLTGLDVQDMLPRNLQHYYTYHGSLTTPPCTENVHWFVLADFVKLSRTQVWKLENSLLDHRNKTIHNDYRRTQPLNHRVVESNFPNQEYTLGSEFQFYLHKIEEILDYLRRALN

[12] = target: Carbonic anhydrase 5A, mitochondrial (Homo sapiens) (UniProt P35218); assay: Binding affinity to human CA5a by phenol red dye based stopped flow CO2 hydration assay; details: filed as activator; how it was run: as §4
Sequence of Carbonic anhydrase 5A, mitochondrial (Homo sapiens) (P35218 whole entry): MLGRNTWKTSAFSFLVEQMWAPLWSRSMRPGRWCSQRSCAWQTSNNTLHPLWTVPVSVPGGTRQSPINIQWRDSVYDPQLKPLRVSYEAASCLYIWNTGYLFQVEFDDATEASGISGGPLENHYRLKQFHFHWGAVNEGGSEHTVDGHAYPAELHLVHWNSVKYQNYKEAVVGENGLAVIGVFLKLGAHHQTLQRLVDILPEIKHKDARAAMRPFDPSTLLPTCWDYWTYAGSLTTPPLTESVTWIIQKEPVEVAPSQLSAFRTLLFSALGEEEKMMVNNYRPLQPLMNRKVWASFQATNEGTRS

[13] = target: Carbonic anhydrase 12 (Homo sapiens) (UniProt O43570); assay: Binding affinity to human CA12 by phenol red dye based stopped flow CO2 hydration assay; details: filed as activator; how it was run: as §4
Sequence of Carbonic anhydrase 12 (Homo sapiens) (O43570 whole entry): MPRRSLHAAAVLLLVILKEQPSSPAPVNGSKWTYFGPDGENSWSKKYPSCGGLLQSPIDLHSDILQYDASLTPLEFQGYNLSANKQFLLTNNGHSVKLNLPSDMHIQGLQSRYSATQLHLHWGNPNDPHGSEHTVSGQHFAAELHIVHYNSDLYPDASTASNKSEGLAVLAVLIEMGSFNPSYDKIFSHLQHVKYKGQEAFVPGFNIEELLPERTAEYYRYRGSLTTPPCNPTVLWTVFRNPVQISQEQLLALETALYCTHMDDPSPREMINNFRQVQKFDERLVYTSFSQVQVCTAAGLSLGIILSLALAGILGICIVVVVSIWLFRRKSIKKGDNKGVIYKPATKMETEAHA

[14] = target: Carbonic anhydrase 9 (Homo sapiens) (UniProt Q16790); assay: Binding affinity to human CA9 by phenol red dye based stopped flow CO2 hydration assay; details: filed as activator; how it was run: as §4
[15] = tested on: Mus musculus; assay: Pro-cognitive activity in C57Bl6 mouse assessed as attenuation of long-term memory deficit by measuring increase in exploration time for novel object by measuring discrimination index at 25 nmol/uL, icv measured after 24 hrs by novel object recognition test
[16] = target: Carbonic anhydrase 13 (Homo sapiens) (UniProt Q8N1Q1); assay: Binding affinity to human CA13 by phenol red dye based stopped flow CO2 hydration assay; details: filed as activator; how it was run: as §4
Sequence of Carbonic anhydrase 13 (Homo sapiens) (Q8N1Q1 whole entry, looked up): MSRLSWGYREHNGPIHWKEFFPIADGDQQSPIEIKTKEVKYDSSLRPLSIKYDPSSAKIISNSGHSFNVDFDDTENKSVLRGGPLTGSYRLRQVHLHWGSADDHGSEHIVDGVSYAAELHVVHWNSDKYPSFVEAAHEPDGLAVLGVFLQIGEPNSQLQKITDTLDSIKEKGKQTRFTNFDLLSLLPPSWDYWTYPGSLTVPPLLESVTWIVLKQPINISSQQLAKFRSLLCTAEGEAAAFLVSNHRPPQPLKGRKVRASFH

[17] = target: Carbonic anhydrase 4 (Homo sapiens) (UniProt P22748); assay: Binding affinity to human CA4 by phenol red dye based stopped flow CO2 hydration assay; details: filed as activator; how it was run: as §4
Sequence of Carbonic anhydrase 4 (Homo sapiens) (P22748 whole entry): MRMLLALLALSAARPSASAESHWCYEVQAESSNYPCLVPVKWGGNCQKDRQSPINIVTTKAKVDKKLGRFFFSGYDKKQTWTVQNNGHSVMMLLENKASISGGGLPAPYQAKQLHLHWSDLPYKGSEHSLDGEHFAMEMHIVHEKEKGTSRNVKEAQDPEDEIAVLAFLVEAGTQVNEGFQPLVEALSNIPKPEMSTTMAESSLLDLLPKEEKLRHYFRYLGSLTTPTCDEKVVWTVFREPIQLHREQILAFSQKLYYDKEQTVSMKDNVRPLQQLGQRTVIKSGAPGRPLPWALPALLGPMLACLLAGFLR

[18] = target: Carbonic anhydrase 1 (Homo sapiens) (UniProt P00915); assay: Binding affinity to human CA1 by phenol red dye based stopped flow CO2 hydration assay; details: filed as activator; how it was run: as §4
Sequence of Carbonic anhydrase 1 (Homo sapiens) (P00915 2-261 limits assumed): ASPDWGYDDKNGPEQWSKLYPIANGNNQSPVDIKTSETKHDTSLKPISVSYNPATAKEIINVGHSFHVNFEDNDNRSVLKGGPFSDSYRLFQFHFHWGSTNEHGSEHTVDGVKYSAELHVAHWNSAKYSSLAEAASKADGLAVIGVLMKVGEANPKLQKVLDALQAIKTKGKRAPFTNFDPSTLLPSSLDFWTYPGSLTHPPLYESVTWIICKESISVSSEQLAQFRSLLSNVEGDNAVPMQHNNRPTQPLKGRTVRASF

[19] = tested on: Mus musculus; assay: Pro-cognitive activity in C57Bl6 mouse assessed as attenuation of long-term memory deficit by measuring increase in exploration time for novel object by measuring discrimination index at 50 nmol/uL, icv measured after 24 hrs by novel object recognition test; format: functional; how it was run: as §2
[20] = target: Carbonic anhydrase 5B, mitochondrial (Homo sapiens) (UniProt Q9Y2D0); assay: Binding affinity to human CA5b by phenol red dye based stopped flow CO2 hydration assay; details: filed as activator; how it was run: as §4
Sequence of Carbonic anhydrase 5B, mitochondrial (Homo sapiens) (Q9Y2D0 whole entry): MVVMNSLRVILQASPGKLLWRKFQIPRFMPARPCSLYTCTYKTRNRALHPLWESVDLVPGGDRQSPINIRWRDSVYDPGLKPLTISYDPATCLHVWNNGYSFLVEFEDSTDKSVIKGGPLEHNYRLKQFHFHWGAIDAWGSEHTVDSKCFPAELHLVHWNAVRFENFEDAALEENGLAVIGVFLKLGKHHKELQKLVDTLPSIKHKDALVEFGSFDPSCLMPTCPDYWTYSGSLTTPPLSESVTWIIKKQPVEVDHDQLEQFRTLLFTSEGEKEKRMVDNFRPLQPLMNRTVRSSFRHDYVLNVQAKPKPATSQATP

[21] = tested on: Mus musculus; assay: Pro-cognitive activity in C57Bl6 mouse assessed as attenuation of long-term memory deficit by measuring increase in exploration time for novel juvenile by measuring discrimination index at 50 nmol/uL, icv measured after 48 hrs by novel object recognition test; format: functional; how it was run: as §1

In the case of `CC(N)CSc1ccccc1` (stereo unspecified), the Activity_index [1] is reported as 0.038, the Activity [2] is reported as “inactive” and the Activity [3] is reported as “Non-Toxic”. For the same compound, the Activity [4] was “Non-Toxic”, the Activity [5] was “inactive” and the Activity [6] was “Active”. The Ka [7] was 26.8 µM, the Ka [8] was 23.4 µM and the IC50 [9] was 57.3 µM. The Ka [10] was 9.8 µM, the Ka [11] was 70.9 µM and the Ka [12] was 12.4 µM. The Ka [13] was 43.3 µM, the Ka [14] was 74.8 µM and the Activity_index [15] was 0.111. It also gave a Ka [16] of 82.4 µM, a Ka [17] of 7.1 µM and a Ka [18] of 11.8 µM. The Activity_index [19] was 0.185, the Ka [20] was 18.7 µM and the Activity_index [21] was 0.138.
